Results on five molecules are retold here after ChEMBL document CHEMBL1671756, “In vitro and in vivo antifungal susceptibilities of the Mucoralean fungus Cunninghamella” (2010).

Experiment [1] concerns Cunninghamella bertholletiae. Put plainly: Antifungal activity against Cunninghamella bertholletiae UTHSC 03-2241 after 24 hrs by broth microdilution method. Conditions: UTHSC 03-2241, 24 h. The experiment is classed as functional. A digest of the protocol:
(§1)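 CLSI broth microdilution for filamentous fungi. Isolates were stored at −80°C and subcultured on potato dextrose agar at 35°C. MICs were read after 24 h. […] The QC strain was Paecilomyces variotii ATCC 36257.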
(In general: Broth dilution looks for growth in wells or tubes with falling amounts of substance.)

In experiment [2] the test system is Cunninghamella bertholletiae. The experiment in a line: Antifungal activity against Cunninghamella bertholletiae UTHSC 04-2581 after 24 hrs by broth microdilution method. The experiment is classed as functional. To be noted: UTHSC 04-2581, 24 h. A digest of the protocol:
as §1

For experiment [3], the system named is Cunninghamella bertholletiae. Put plainly: Antifungal activity against Cunninghamella bertholletiae UTHSC 05-2275 after 24 hrs by broth microdilution method. To be noted: UTHSC 05-2275, 24 h. The class given is functional. Put shortly: as §1
The nature of experiment [4]: Antifungal activity against Cunninghamella echinulata FMR 10974 after 24 hrs by broth microdilution method. The experiment is classed as functional. A digest of the protocol: as §1
In experiment [5] the test system is Cunninghamella bertholletiae. The experiment in a line: Antifungal activity against Cunninghamella bertholletiae UTHSC 06-1945 after 24 hrs by broth microdilution method. To be noted: UTHSC 06-1945, 24 h. The experiment is classed as functional. A digest of the protocol:
as §1

Experiment [6] is described as follows: Antifungal activity against Cunninghamella echinulata FMR 10973 after 24 hrs by broth microdilution method. The experiment is classed as functional. A digest of the protocol: as §1
Experiment [7] in a line: Antifungal activity against Cunninghamella echinulata UTHSC 01-2298 after 24 hrs by broth microdilution method. The experiment is classed as functional. Put shortly:
as §1

Experiment [8] in a line: Antifungal activity against Cunninghamella echinulata UTHSC 03-3725 after 24 hrs by broth microdilution method. The experiment is classed as functional. A digest of the protocol: as §1
Experiment [9] concerns Cunninghamella bertholletiae. The experiment in a line: Antifungal activity against Cunninghamella bertholletiae FMR-9598 after 24 hrs by broth microdilution method. The class given is functional. Conditions: FMR-9598, 24 h. Put shortly:
as §1

The subject of experiment [10] is Cunninghamella bertholletiae. Put plainly: Antifungal activity against Cunninghamella bertholletiae UTHSC 05-2275 infected in neutropenic OF1 mouse assessed as increase in mouse survival rate at 50 mg/kg, po bid administered 1 day after infection for 7 days relative to untreated control. The class given is functional, organism-based. The arrangement: dose 50 mg/kg. Put shortly:
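Male OF1 mice (~30 g) were made neutropenic with cyclophosphamide 200 mg/kg i.p. plus 5-fluorouracil 150 mg/kg i.v. 1 day before challenge. Challenge was 1 × 10⁴ CFU sporangiospores in 0.2 ml saline via the lateral tail vein. Mice got ceftazidime 5 mg/day s.c. on days 1–7. Dosing started 24 h post-challenge for 7 days. There were 10 mice/group, observed daily for 20 days. Kaplan-Meier analysis with log-rank test.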

Experiment [11] has as its system Cunninghamella bertholletiae. Put plainly: Antifungal activity against Cunninghamella bertholletiae UTHSC 05-2275 infected in diabetic OF1 mouse assessed as increase in mouse survival rate at 50 mg/kg, po bid administered 1 day after infection for 7 days relative to untreated control. The class given is functional, organism-based. On the set-up: dose 50 mg/kg. Put shortly: (§2)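 Male OF1 mice were made diabetic with streptozocin 210 mg/kg i.p. Diabetes was confirmed by blood glucose >250 mg/dl at day 10. Challenge was 1 × 10⁵ CFU in 0.2 ml saline i.v. (tail vein), with ceftazidime 5 mg/day s.c. on days 1–7. Treatment began 1 day after challenge for 7 days. There were 10 mice/group, checked daily for 20 days. Kaplan-Meier analysis with log-rank comparison.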

Experiment [12] relates to Cunninghamella bertholletiae. The experiment in a line: Antifungal activity against Cunninghamella bertholletiae UTHSC 05-2275 infected in neutropenic OF1 mouse assessed as decreased fungal load in lung at 25 mg/kg, po bid administered 1 day post infection measured after 4 to 5 days relative to untreated control. The class given is functional, organism-based. The arrangement: dose 25 mg/kg. A digest of the protocol: (§3)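 Neutropenic male OF1 mice (cyclophosphamide 200 mg/kg i.p. + 5-fluorouracil 150 mg/kg i.v., day −1) were infected i.v. with 1 × 10⁴ CFU. Ten mice per group were treated from day 1 and killed by CO₂ on day 5, or on day 4 if moribund. Half of each brain, lung and kidney was homogenized in 1 ml saline. Ten-fold dilutions were plated on PDA for 24 h at 35°C and counted as log₁₀ CFU/g.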

For experiment [13], the system named is Cunninghamella bertholletiae. Put plainly: Antifungal activity against Cunninghamella bertholletiae UTHSC 05-2275 infected in neutropenic OF1 mouse assessed as decreased fungal load in lung at 50 mg/kg, po bid administered 1 day post infection measured after 4 to 5 days relative to untreated control. The class given is functional, organism-based. On the set-up: dose 50 mg/kg. A digest of the protocol:
as §3

For experiment [14], the system named is Cunninghamella bertholletiae. The experiment in a line: Antifungal activity against Cunninghamella bertholletiae UTSCH 05-2275 infected in diabetic OF1 mouse assessed as decreased fungal load in kidney at 50 mg/kg, po bid administered 1 day post infection measured after 4 to 5 days relative to untreated control. The class given is functional, organism-based. On the set-up: dose 50 mg/kg. Put shortly: (§4)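 Diabetic OF1 mice (streptozocin 210 mg/kg i.p.; glucose >250 mg/dl) were infected i.v. with 1 × 10⁵ CFU, with ceftazidime cover. Ten per group were treated from day 1 and killed day 5, or day 4 if moribund. Half-organ homogenates (brain, lung, kidney) in 1 ml saline were serially diluted 10-fold on PDA, incubated 24 h at 35°C, and reported as log₁₀ CFU/g tissue.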

The subject of experiment [15] is Cunninghamella bertholletiae. Put plainly: Antifungal activity against Cunninghamella bertholletiae UTHSC 05-2275 infected in neutropenic OF1 mouse assessed as increase in mouse survival rate at 25 mg/kg, po bid administered 1 day after infection for 7 days relative to untreated control.
The test system of experiment [16] is Cunninghamella bertholletiae. Put plainly: Antifungal activity against Cunninghamella bertholletiae UTHSC 05-2275 infected in neutropenic OF1 mouse assessed as decreased fungal load in kidney at 25 mg/kg, po bid administered 1 day post infection measured after 4 to 5 days relative to untreated control. The class given is functional, organism-based. The arrangement: dose 25 mg/kg. A digest of the protocol: as §3

Experiment [17] relates to Cunninghamella bertholletiae. The experiment in a line: Antifungal activity against Cunninghamella bertholletiae UTSCH 05-2275 infected in diabetic OF1 mouse assessed as decreased fungal load in lung at 50 mg/kg, po bid administered 1 day post infection measured after 4 to 5 days relative to untreated control. The class given is functional, organism-based. The arrangement: dose 50 mg/kg. A digest of the protocol: as §4

The subject of experiment [18] is Cunninghamella bertholletiae. Put plainly: Antifungal activity against Cunninghamella bertholletiae UTHSC 05-2275 infected in neutropenic OF1 mouse assessed as decreased fungal load in kidney at 50 mg/kg, po bid administered 1 day post infection measured after 4 to 5 days relative to untreated control. The class given is functional, organism-based. On the set-up: dose 50 mg/kg. A digest of the protocol: as §3

Experiment [19] relates to Cunninghamella bertholletiae. The experiment in a line: Antifungal activity against Cunninghamella bertholletiae UTHSC 05-2275 infected in diabetic OF1 mouse assessed as increase in mouse survival rate at 25 mg/kg, po bid administered 1 day after infection for 7 days relative to untreated control. The class given is functional, organism-based. The arrangement: dose 25 mg/kg. A digest of the protocol:
as §2

SMILES strings stand for the structures. ≈ marks a conversion by molar mass, not a printed value. Calls of active or inactive are those of the source. No cut-off for these calls is given here. Where only a bound is given, the exact number is not on record here.

For the molecule `CN(C/C=C/C#CC(C)(C)C)Cc1cccc2ccccc12` [TERBINAFINE], the MIC in experiment [1] was 0.03 µg/mL (≈ 0.103 µM); in experiment [2] it was 0.03 µg/mL (≈ 0.103 µM); in experiment [3] it was 0.06 µg/mL (≈ 0.206 µM); in experiment [4] it was 0.06 µg/mL (≈ 0.206 µM); in experiment [5], 0.03 µg/mL (≈ 0.103 µM); in experiment [6] it was 0.06 µg/mL (≈ 0.206 µM). Besides, the values for the MIC in experiment [7], in [8] and in experiment [9] were 0.06 µg/mL (≈ 0.206 µM), 0.03 µg/mL (≈ 0.103 µM) and 0.06 µg/mL (≈ 0.206 µM), respectively.
Turning to `CC[C@H](C)C[C@H](C)CCCCCCCCC(=O)N[C@H]1C[C@@H](O)[C@@H](NCCN)NC(=O)[C@@H]2[C@@H](O)CCN2C(=O)[C@H]([C@H](O)CCN)NC(=O)[C@H]([C@H](O)[C@@H](O)c2ccc(O)cc2)NC(=O)[C@@H]2C[C@@H](O)CN2C(=O)[C@H]([C@@H](C)O)NC1=O` [CASPOFUNGIN], the minimal inhibitory concentration (MIC) in experiment [1], in [2], in [3], in experiment [4], in experiment [5] and in experiment [6] was above 16 µg/mL throughout. The MIC in [7], in [8] and in [9] was above 16 µg/mL throughout.
For `CCC(C)n1ncn(-c2ccc(N3CCN(c4ccc(OCC5COC(Cn6cncn6)(c6ccc(Cl)cc6Cl)O5)cc4)CC3)cc2)c1=O` (stereo not given) [ITRACONAZOLE], the outcome in [10], in experiment [11], in [12], in [13] and in experiment [17] was Active. The MIC in experiment [1] was 1 µg/mL (≈ 1.42 µM); in experiment [2] it was 1 µg/mL (≈ 1.42 µM); in experiment [3] it was 2 µg/mL (≈ 2.83 µM); in experiment [4] it was above 16 µg/mL; in experiment [5] it was 2 µg/mL (≈ 2.83 µM); in [6], above 16 µg/mL. The figures for the minimum inhibitory concentration (MIC) in experiment [7], in [8] and in experiment [9] were above 16 µg/mL, 2 µg/mL (≈ 2.83 µM) and 8 µg/mL (≈ 11.3 µM), respectively. Moreover, the result in experiment [14], in [15], in experiment [16], in experiment [18] and in [19] was inactive.
For the molecule `C[C@@H](c1ncncc1F)[C@](O)(Cn1cncn1)c1ccc(F)cc1F` [VORICONAZOLE], the minimum inhibitory concentration (MIC) is 8 µg/mL (≈ 22.9 µM) in [1]; 16 µg/mL (≈ 45.8 µM) in [2]; 16 µg/mL (≈ 45.8 µM) in [3]; above 16 µg/mL in experiment [4]; 16 µg/mL (≈ 45.8 µM) in experiment [5]; above 16 µg/mL in [6]. In addition, the minimal inhibitory concentration (MIC) in experiment [7], in [8] and in experiment [9] was above 16 µg/mL in each case.
Take `C[C@@H](c1nc(-c2ccc(C#N)cc2)cs1)[C@](O)(Cn1cncn1)c1ccc(F)cc1F` [RAVUCONAZOLE]: the MIC in experiment [1], in experiment [2], in experiment [3], in [4], in experiment [5] and in experiment [6] was above 16 µg/mL each time. The MIC in experiment [7], in experiment [8] and in experiment [9] was above 16 µg/mL throughout.

The term MIC denotes the least concentration at which growth counts as inhibited.
